Values after ≈ are worked out from the molar mass of the structure shown.
Key:
[1] = tested on: Hepatitis C virus; assay: Selectivity ratio of EC50 for HCV harboring NS5B RNA dependent RNA polymerase S282T mutant to EC50 for wild-type HCV; format: functional, Hepacivirus hominis
[2] = tested on: Hepatitis C virus; assay: Antiviral activity against HCV genotype 1b infected in human HuH7 cells assessed as inhibition of viral replication after 3 days by luminescence assay; format: functional, organism-based, Hepacivirus hominis; details: Huh-7, 72 h
In short: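 Multiplex replicon assay carrying a renilla luciferase reporter, with stable GT1b, 1a and 2a replicons and chimeric 2b, 3a, 4a, 5a and 6a replicons. 2000 replicon cells/well in medium without Geneticin. Ten-step 1:3 serial dilutions, four replicates, 0.44% DMSO final. Incubated 3 days at 37 °C, 5% CO₂. Luminescence normalised to DMSO wells and to protease-inhibitor (ITMN-191) wells. EC50 from a four-parameter Hill fit.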

[3] = Aqueous solubility of the compound in phosphate buffer at pH 7 by reverse-phase UPLC-UV method; format: physicochemical
In short: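 Excess solid was suspended in pH 7 phosphate buffer at ambient temperature, sonicated, then stirred for at least 2 h. After centrifugation, the supernatant was quantified by reverse-phase UPLC-UV.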

[4] = Cytotoxicity against human HuH7 cells after 3 days by fluorescence assay; format: cell-based; details: Huh-7 cells
In short: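 Huh-7 HCV replicon cells were seeded at 2000 cells/well in medium without Geneticin. Compounds were added as ten-point 1:3 DMSO dilutions in quadruplicate (final DMSO 0.44%), with […] as the 100% cytotoxicity control. After 3 days at 37 °C, cells were washed and given 400 nM calcein AM for 30 min at RT, and fluorescence read at ex 490/em 520 nm. Signal was normalized to DMSO and puromycin wells, and CC50 taken from a four-parameter Hill fit.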

[5] = Oral absorption in beagle dog at 5 mg/kg, po by LC/MS/MS analysis; format: ADME, organism-based, Canis lupus familiaris; parameters: dose 5 mg/kg, route oral; details: in vivo
In short: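 Naive male beagle dogs were dosed once, orally at 5 mg/kg in EtOH/PEG 400/50 mM citrate buffer pH 4 (5/40/55), or intravenously at 0.5 mg/kg for reference. Plasma was sampled over 24 h and processed by acetonitrile precipitation. Bioavailability %F = AUC_po × Dose_iv / (AUC_iv × Dose_po).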

[6] = Lipophilicity, log D of the compound by HPLC/UV method; format: physicochemical
In short: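 A 10 mM DMSO stock was diluted 1:100 into 1:1 acetonitrile/water, shaken 30 min, and analysed by HPLC/UV on a C18 column with 20 mM ammonium acetate/acetonitrile mobile phase.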

[7] = Metabolic stability in serum (unknown origin); format: ADME
[8] = Permeability across basolateral to apical side in human Caco2 cells at 10 uM after 1 to 2 hrs by LC/MS/MS analysis; format: ADME, cell-based; details: Caco-2, read-out: permeability
In short: (§1)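 Caco-2 monolayers were grown at least 21 days, and membrane integrity was checked by TEER after buffer equilibration. Test compound was dosed at 10 μM on the apical or basolateral side, in duplicate wells. Receiver samples at 1 and 2 h were precipitated with acetonitrile plus internal standard and run by LC/MS/MS.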

[9] = Metabolic stability in human liver S9 fraction assessed as extraction at 2 uM after 90 mins by LC/MS/MS analysis; format: ADME, subcellular; details: read-out: Stability
In short: (§2)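 Compound at 2 μM was incubated with human intestinal or hepatic S9 fraction plus NADPH and UDPGA for 90 min at 37 °C. Time-point samples were quenched in aqueous acetonitrile/methanol with internal standard and analysed by LC/MS/MS. Half-life came from an exponential first-order fit, and hepatic extraction was predicted from half-life using the well-stirred model.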

[10] = Half life in human intestinal S9 fraction at 2 uM by LC/MS/MS analysis; format: ADME, Intestine; in short: as §2
[11] = AUC (0 to infinity) in portal vein cannulated beagle dog at 0.5 mg/kg, iv by LC/MS/MS analysis; format: ADME, organism-based, Canis lupus familiaris; parameters: time infinity, dose 0.5 mg/kg, route intravenous; details: plasma
In short: (§3)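 Naive male beagle dogs got a single intravenous infusion of 0.5 mg/kg in EtOH/PEG 400/water 5/20/75, adjusted to pH 4 with HCl. EDTA-K3 blood was collected over 24 h and plasma isolated. Plasma was precipitated with acetonitrile to a final 60%, filtered, dried, reconstituted in 20% acetonitrile and analysed.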

[12] = tested on: Syrian golden hamster; assay: Cmax in golden syrian hamster assessed as liver triphosphate level at 5 mg/kg, po by LC/MS/MS analysis; format: ADME, organism-based, Mesocricetus auratus; parameters: dose 5 mg/kg, route oral; details: in vivo
In short: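 Groups of 12 Golden Syrian hamsters were dosed orally at 5 mg-equiv/kg. Vehicle was EtOH/PEG400/water buffered with 50 mM pH 4 citrate at 2.5 mg-equiv/mL. Liver was homogenized in four volumes of ice-cold 0.1% KOH/67 mM EDTA in 70% MeOH containing 0.25 μM Cl-ATP, then centrifuged, dried and reconstituted in 1 mM ammonium phosphate pH 7.0. Triphosphate was measured by LC/MS/MS, with endogenous ATP checked for sample stability.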

[13] = tested on: Hepatocyte; assay: Prodrug coversion in human hepatocytes assessed as triphosphate formation assesed per million cells at 10 uM incubated for 1 hr followed by compound washout by liquid chromatography coupled with mass spectrometry; format: ADME, cell-based; parameters: dose 10 uM
In short: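 Confluent primary human hepatocytes (0.88 × 10⁶ cells/well, Williams E medium) were exposed to 10 μM compound for 1 h, then to drug-free medium for 23 h. Cells were collected during and after exposure and extracted. Triphosphate was quantified by LC/MS/MS and expressed per million cells.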

[14] = Permeability across apical to basolateral side in human Caco2 cells at 10 uM after 1 to 2 hrs by LC/MS/MS analysis; format: ADME, cell-based; details: Caco-2, read-out: permeability; in short: as §1
[15] = AUC (0 to infinity) in jagular vein cannulated beagle dog at 0.5 mg/kg, iv by LC/MS/MS analysis; format: ADME, organism-based, Canis lupus familiaris; parameters: time infinity, dose 0.5 mg/kg, route intravenous; details: plasma; in short: as §3
[16] = tested on: Syrian golden hamster; assay: Cmax in golden syrian hamster assessed as liver triphosphate level at 1 mg/kg, iv by LC/MS/MS analysis; format: ADME, organism-based, Mesocricetus auratus; parameters: dose 1 mg/kg, route intravenous; details: in vivo
In short: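 Golden Syrian hamsters in groups of 12, dosed iv at 1 mg-equiv/kg in EtOH/PEG400/water adjusted to pH 4 with HCl (0.5 mg-equiv/mL). Liver homogenised in ice-cold 70% MeOH with 0.1% KOH, 67 mM EDTA and 0.25 μM Cl-ATP internal standard, then centrifuged, dried and reconstituted. Triphosphate measured by LC/MS/MS; endogenous ATP checked for sample stability.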

[17] = Oral bioavailability in golden syrian hamster at 5 mg/kg; format: ADME, organism-based, Mesocricetus auratus; details: in vivo
[18] = target: DNA-directed RNA polymerase, mitochondrial (Homo sapiens) (UniProt O00411); assay: Inhibition of mitochondrial RNA polymerase (unknown origin) assessed as inhibition of single nucleotide incorporation; details: concentration not given here
In short: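 Reactions started with 500 μM (final) natural NTP or NTP analog. Time-point aliquots were quenched in EDTA/formamide, heated to 65 °C, resolved on 20% polyacrylamide/8 M urea gels, and product formation quantified by phosphorimaging.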

[19] = tested on: Huh-7; assay: Prodrug coversion in human HuH7 cells assessed as triphosphate formation at 10 uM after 24 hrs by liquid chromatography coupled with mass spectrometry; format: ADME, cell-based; details: huh-7, 24 h
In short: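 Huh-7 cells carrying the GT1b replicon, grown to confluency in 12-well plates (0.88 × 10⁶ cells/well). Exposed 24 h to 10 μM compound, then washed with ice-cold saline and extracted overnight in frozen 70% methanol. Dried extract resuspended in 1 mM ammonium phosphate pH 8.5. Triphosphate quantified by LC/triple-quadrupole MS.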

Sequence of DNA-directed RNA polymerase, mitochondrial (Homo sapiens) (O00411 whole entry): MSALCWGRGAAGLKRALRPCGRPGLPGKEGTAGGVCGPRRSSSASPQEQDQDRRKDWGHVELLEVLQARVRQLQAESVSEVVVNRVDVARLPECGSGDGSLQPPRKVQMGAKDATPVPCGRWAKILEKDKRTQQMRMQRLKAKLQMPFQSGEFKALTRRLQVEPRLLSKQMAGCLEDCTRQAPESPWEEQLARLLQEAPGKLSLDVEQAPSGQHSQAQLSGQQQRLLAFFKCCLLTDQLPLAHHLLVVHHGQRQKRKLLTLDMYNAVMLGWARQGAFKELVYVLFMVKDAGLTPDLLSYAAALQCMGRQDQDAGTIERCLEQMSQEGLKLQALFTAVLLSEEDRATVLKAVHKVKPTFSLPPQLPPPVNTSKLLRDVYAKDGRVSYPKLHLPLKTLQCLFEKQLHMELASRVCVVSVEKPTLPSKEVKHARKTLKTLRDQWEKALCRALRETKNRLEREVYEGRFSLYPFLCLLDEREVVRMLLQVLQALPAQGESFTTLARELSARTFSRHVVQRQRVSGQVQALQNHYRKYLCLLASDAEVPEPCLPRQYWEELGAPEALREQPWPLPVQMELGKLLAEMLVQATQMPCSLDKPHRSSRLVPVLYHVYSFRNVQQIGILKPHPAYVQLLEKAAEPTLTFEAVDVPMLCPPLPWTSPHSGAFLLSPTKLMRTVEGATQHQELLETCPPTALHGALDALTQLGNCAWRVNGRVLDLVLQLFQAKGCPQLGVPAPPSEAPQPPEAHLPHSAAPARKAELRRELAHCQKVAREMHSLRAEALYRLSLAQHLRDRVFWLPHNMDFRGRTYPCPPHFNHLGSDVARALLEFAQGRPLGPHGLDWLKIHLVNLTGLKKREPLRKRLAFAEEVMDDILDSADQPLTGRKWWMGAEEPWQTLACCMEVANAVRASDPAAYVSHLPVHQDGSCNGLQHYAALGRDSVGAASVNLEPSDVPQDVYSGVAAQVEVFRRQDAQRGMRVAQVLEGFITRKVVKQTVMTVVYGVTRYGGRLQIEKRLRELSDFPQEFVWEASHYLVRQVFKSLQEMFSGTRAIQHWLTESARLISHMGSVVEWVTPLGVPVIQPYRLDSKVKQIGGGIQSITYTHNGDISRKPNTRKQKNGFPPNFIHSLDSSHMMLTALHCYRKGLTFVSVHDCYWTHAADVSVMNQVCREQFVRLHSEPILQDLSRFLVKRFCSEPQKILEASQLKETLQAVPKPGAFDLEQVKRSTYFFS

C[C@@]1(O)[C@H](O)[C@@H](CO)O[C@H]1n1ccc2c(N)ncnc21 [BETA-2'-C-METHYL-7-DEAZA-ADENOSINE]
Ratio EC50 [1]: >95

CC[C@H](C)OC(=O)[C@H](C)NP(=O)(OC[C@H]1O[C@@](C#N)(c2ccc3c(N)ncnn23)[C@](C)(O)[C@@H]1O)Oc1ccccc1 (stereo not given in full)
EC50 [2]: 0.23 µM | solubility [3]: 200 µg/mL (≈ 340 µM) | CC50 at 72 h [4]: > 89 µM | Fa [5]: 16% | logD [6]: 2.1 | Stability [7]: Stable | Papp B→A at 10 µM [8]: 17.9 ×10⁻⁶ cm/s | hepatic extraction ratio at 1.5 h, 2 µM [9]: 0.93 | half-life at 2 µM [10]: 9.87 h | AUC(0-inf) [11]: 0.8 µM·h | Cmax [12]: 1270 nM | Drug metabolism [13]: Active | Papp A→B at 10 µM [14]: 1.47 ×10⁻⁶ cm/s | AUC(0-inf) [15]: 0.12 µM·h

CC[C@@H](C)OC(=O)[C@H](C)NP(=O)(OC[C@H]1O[C@@](C#N)(c2ccc3c(N)ncnn23)[C@](C)(O)[C@@H]1O)Oc1ccccc1 (stereo not given in full)
EC50 [2]: 0.98 µM | solubility [3]: 151 µg/mL (≈ 257 µM) | CC50 at 72 h [4]: > 89 µM | Fa [5]: 8.1% | logD [6]: 1.9 | Stability [7]: Stable | Papp B→A at 10 µM [8]: 37.5 ×10⁻⁶ cm/s | hepatic extraction ratio at 1.5 h, 2 µM [9]: 0.94 | half-life at 2 µM [10]: 7.68 h | AUC(0-inf) [11]: 0.46 µM·h | Cmax [12]: 1870 nM | Papp A→B at 10 µM [14]: 0.75 ×10⁻⁶ cm/s | AUC(0-inf) [15]: 0.14 µM·h

C[C@H](NP(=O)(OC[C@H]1O[C@@](C#N)(c2ccc3c(N)ncnn23)[C@](C)(O)[C@@H]1O)Oc1ccccc1)C(=O)OC1CCCC1 (stereo not given in full)
EC50 [2]: 0.45 µM | solubility [3]: 10 µg/mL (≈ 16.7 µM) | CC50 at 72 h [4]: > 89 µM | logD [6]: 2.2 | Papp B→A at 10 µM [8]: 5.86 ×10⁻⁶ cm/s | Cmax [16]: 2800 nM | bioavailability [17]: 6% | hepatic extraction ratio at 1.5 h, 2 µM [9]: 0.95 | half-life at 2 µM [10]: 0.5 h | Cmax [12]: 840 nM | Drug metabolism [13]: Active | Papp A→B at 10 µM [14]: 0.37 ×10⁻⁶ cm/s

C[C@@]1(O)[C@H](O)[C@@H](CO)O[C@@]1(C#N)c1ccc2c(N)ncnn12
EC50 [2]: > 89 µM | inhibition [18]: 0.03% | Drug metabolism [19]: < 0.5 µM

C[C@H](NP(=O)(OC[C@H]1O[C@@](C#N)(c2ccc3c(N)ncnn23)[C@](C)(O)[C@@H]1O)Oc1ccccc1)C(=O)OC(C)(C)C (stereo not given in full)
EC50 [2]: > 89 µM | solubility [3]: 380 µg/mL (≈ 646 µM) | CC50 at 72 h [4]: > 89 µM | logD [6]: 2.2 | Papp B→A at 10 µM [8]: 31.1 ×10⁻⁶ cm/s | hepatic extraction ratio at 1.5 h, 2 µM [9]: 0.84 | half-life at 2 µM [10]: > 10.2 h | Papp A→B at 10 µM [14]: 0.67 ×10⁻⁶ cm/s

CCC(CC)COC(=O)[C@H](C)NP(=O)(OC[C@H]1O[C@@](C#N)(c2ccc3c(N)ncnn23)[C@](C)(O)[C@@H]1O)Oc1ccccc1 (stereo not given in full)
EC50 [2]: 0.44 µM | solubility [3]: 1.8 µg/mL (≈ 2.92 µM) | CC50 at 72 h [4]: 35 µM | Fa [5]: 7.9% | logD [6]: 2.7 | Papp B→A at 10 µM [8]: 7.2 ×10⁻⁶ cm/s | Cmax [16]: 8330 nM | bioavailability [17]: 5.4% | hepatic extraction ratio at 1.5 h, 2 µM [9]: 0.97 | half-life at 2 µM [10]: 1.23 h | AUC(0-inf) [11]: 0.21 µM·h | Cmax [12]: 2260 nM | Papp A→B at 10 µM [14]: 0.36 ×10⁻⁶ cm/s | AUC(0-inf) [15]: 0.02 µM·h

— ChEMBL document CHEMBL3120104, “Discovery of the first C-nucleoside HCV polymerase inhibitor (GS-6620) with demonstrated antiviral response in HCV infected patients” (J Med Chem, 2014)
